ChEMBL document CHEMBL1149629 (Bioorg Med Chem, 2007)
The source made the active and inactive calls. The calls are words filed in the database; no cut-off is given here.

Legend:
[1] = target: T1, Serine/threonine-protein kinase Chk1 (Homo sapiens) (UniProt O14757); test: Inhibition of human Chk1 at 10 uM
T1 sequence (whole entry): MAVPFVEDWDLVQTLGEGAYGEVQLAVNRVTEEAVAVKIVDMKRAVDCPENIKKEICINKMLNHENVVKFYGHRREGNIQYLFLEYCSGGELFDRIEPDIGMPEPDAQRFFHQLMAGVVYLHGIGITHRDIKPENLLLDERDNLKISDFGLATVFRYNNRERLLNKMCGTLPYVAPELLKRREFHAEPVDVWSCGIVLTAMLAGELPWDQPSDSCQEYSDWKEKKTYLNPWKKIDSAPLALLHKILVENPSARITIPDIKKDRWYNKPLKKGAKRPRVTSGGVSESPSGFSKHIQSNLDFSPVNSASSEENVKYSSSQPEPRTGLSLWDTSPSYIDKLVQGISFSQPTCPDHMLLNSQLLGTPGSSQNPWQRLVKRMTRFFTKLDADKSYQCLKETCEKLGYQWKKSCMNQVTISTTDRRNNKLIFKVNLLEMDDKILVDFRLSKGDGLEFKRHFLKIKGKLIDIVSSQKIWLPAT
Method in brief: (§1)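 Chk1 from a commercial source or purified as GST–Chk1 from baculovirus-infected Sf9 cells. Assay based on a published method. Percent inhibition determined at 10 µM; IC50 determined for selected compounds.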

A549 = test: Antiproliferative activity against human A549 cells […] by microculture tetrazolium assay; format: functional, cell-based
Method in brief: (§2)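 Tumor cells (ATCC) grown in RPMI 1640 with 10% fetal calf serum, 2 mM L-glutamine, penicillin/streptomycin, 10 mM HEPES pH 7.4. Continuous exposure to graded concentrations for four doubling times, then MTT added and incubated 4 h at 37 °C. Formazan dissolved in DMSO, optical density read. IC50 = concentration reducing OD by 50% versus untreated controls.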

[2] = target: T2, Serine/threonine-protein kinase Chk1 (Homo sapiens, UniProt O14757); test: Inhibition of human Chk1; method in brief: as §1
T2 sequence (O14757 whole entry): T1 sequence (whole entry)

L1210 = test: Antiproliferative activity against mouse L1210 cells […] by microculture tetrazolium assay; format: functional, cell-based; method in brief: as §2
HT-29 = test: Antiproliferative activity against human HT29 cells […] by microculture tetrazolium assay; format: functional, cell-based; method in brief: as §2
DU-145 = test: Antiproliferative activity against human DU145 cells […] by microculture tetrazolium assay; format: functional, cell-based; method in brief: as §2
[3] = target: Proto-oncogene tyrosine-protein kinase Src (Homo sapiens) (UniProt P12931); test: Inhibition of Src tyrosine kinase at 1 uM after 20 mins
Chain of Proto-oncogene tyrosine-protein kinase Src (Homo sapiens) (P12931 2-536 limits assumed): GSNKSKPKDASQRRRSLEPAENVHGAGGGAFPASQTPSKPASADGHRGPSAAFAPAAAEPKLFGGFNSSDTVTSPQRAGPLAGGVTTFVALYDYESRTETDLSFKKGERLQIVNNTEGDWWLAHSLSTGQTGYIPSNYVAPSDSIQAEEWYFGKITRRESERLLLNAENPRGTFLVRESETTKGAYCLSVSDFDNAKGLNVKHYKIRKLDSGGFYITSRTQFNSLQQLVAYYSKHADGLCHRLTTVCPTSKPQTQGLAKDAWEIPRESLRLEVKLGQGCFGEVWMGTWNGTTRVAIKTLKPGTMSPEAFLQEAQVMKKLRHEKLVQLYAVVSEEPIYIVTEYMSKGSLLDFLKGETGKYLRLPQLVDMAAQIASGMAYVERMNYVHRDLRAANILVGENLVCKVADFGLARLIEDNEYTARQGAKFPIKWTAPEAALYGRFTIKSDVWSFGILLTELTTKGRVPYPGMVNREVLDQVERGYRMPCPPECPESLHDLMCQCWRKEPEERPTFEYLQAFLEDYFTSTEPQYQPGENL

[4] = target: T3, DNA topoisomerase 1 (Homo sapiens) (UniProt P11387); test: Inhibition of topoisomerase 1 upto 50 uM
T3 sequence (whole entry): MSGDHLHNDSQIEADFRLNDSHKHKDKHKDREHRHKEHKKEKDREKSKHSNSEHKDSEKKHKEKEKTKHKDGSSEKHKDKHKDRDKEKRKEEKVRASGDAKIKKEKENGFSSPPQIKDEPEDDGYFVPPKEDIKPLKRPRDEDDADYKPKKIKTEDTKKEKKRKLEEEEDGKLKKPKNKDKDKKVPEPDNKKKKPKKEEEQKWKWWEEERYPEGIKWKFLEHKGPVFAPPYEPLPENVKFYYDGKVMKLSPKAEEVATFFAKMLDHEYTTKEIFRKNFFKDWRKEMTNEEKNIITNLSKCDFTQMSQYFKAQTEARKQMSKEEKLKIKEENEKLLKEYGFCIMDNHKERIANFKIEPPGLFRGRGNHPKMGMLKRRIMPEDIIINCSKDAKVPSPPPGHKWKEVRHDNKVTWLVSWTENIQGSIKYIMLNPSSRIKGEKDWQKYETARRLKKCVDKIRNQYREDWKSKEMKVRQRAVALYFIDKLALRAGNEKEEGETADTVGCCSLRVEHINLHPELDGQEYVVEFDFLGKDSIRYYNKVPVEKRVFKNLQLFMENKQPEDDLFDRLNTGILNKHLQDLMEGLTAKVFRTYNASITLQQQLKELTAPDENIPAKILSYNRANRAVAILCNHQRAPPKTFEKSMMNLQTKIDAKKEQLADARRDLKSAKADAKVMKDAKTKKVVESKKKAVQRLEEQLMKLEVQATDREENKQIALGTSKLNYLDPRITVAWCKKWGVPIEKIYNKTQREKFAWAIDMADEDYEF
Method in brief: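 DNA relaxation and DNA cleavage assays with topoisomerase I, run following published procedures, with compounds up to 50 µM.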

Homo sapiens [5] = organism: Homo sapiens; test: Binding affinity to DNA assessed as melting temperature
[6] = target: T3, DNA topoisomerase 1 (Homo sapiens); test: Inhibition of topoisomerase 1
[7] = target: Protein kinase C beta type (Homo sapiens) (UniProt P05771); test: Inhibition of PKCbeta at 1 uM
Chain of Protein kinase C beta type (Homo sapiens) (P05771 2-671 limits assumed): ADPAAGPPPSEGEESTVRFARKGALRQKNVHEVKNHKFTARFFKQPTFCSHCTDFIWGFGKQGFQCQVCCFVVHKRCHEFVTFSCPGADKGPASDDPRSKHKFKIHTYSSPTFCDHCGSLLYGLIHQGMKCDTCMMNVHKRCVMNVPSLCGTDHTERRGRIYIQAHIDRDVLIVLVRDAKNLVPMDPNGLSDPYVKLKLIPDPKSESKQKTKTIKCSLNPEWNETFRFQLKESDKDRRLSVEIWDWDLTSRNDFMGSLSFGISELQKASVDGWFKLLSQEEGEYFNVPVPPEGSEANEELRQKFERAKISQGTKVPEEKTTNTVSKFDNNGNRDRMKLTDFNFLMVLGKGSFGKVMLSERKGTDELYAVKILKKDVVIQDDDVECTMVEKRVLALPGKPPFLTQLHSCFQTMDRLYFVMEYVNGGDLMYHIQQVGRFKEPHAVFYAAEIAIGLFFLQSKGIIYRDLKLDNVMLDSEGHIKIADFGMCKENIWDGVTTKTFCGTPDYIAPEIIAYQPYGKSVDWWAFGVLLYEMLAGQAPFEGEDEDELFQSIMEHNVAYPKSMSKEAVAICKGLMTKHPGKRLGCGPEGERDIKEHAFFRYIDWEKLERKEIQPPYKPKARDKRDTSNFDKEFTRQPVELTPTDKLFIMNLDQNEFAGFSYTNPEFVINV
Method in brief: (§3)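 Single-concentration (1 µM) inhibition profiling carried out through a commercial kinase profiler screening service.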

[8] = target: Ribosomal protein S6 kinase beta-1 (Homo sapiens) (UniProt P23443); test: Inhibition of P70S6K at 1 uM; method in brief: as §3
Chain of Ribosomal protein S6 kinase beta-1 (Homo sapiens) (P23443 whole entry, looked up): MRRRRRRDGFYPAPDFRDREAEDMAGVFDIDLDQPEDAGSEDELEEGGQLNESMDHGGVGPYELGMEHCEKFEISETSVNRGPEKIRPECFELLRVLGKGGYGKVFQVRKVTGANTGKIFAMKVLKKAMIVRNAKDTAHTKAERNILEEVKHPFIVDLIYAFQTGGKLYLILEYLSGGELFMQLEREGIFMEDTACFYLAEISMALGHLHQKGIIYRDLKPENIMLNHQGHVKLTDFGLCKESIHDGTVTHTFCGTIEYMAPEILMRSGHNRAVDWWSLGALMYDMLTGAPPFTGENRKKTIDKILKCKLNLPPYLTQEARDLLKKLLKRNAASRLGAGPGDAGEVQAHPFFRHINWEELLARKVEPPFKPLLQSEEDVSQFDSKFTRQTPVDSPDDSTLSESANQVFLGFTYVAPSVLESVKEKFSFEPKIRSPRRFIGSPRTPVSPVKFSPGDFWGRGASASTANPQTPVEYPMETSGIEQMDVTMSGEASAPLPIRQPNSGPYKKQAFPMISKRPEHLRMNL

Homo sapiens [9] = organism: Homo sapiens; test: Inhibition of FGFR3 at 1 uM; method in brief: as §3
[10] = target: Protein kinase C alpha type (Homo sapiens) (UniProt P17252); test: Inhibition of PKCalpha at 1 uM; method in brief: as §3
Homo sapiens [11] = organism: Homo sapiens; test: Inhibition of CK1 at 1 uM; method in brief: as §3
[12] = target: MAP kinase-activated protein kinase 2 (Homo sapiens) (UniProt P49137); test: Inhibition of MAPKAPK2 at 1 uM; method in brief: as §3
Chain of MAP kinase-activated protein kinase 2 (Homo sapiens) (P49137 whole entry, looked up): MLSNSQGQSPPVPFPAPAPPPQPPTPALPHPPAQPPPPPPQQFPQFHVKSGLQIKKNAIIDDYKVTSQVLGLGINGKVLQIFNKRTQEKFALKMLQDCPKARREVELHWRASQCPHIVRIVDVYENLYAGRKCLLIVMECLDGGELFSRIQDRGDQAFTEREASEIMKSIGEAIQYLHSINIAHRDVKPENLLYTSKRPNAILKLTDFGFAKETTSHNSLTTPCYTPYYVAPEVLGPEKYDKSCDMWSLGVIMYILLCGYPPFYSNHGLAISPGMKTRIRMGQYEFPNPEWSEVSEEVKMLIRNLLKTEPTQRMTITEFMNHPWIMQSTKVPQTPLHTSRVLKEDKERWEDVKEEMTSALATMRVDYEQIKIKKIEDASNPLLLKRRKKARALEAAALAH

[13] = target: T4, Protein kinase C epsilon type (Homo sapiens) (UniProt Q02156); test: Inhibition of PKCepsilon at 1 uM; method in brief: as §3
T4 sequence (whole entry): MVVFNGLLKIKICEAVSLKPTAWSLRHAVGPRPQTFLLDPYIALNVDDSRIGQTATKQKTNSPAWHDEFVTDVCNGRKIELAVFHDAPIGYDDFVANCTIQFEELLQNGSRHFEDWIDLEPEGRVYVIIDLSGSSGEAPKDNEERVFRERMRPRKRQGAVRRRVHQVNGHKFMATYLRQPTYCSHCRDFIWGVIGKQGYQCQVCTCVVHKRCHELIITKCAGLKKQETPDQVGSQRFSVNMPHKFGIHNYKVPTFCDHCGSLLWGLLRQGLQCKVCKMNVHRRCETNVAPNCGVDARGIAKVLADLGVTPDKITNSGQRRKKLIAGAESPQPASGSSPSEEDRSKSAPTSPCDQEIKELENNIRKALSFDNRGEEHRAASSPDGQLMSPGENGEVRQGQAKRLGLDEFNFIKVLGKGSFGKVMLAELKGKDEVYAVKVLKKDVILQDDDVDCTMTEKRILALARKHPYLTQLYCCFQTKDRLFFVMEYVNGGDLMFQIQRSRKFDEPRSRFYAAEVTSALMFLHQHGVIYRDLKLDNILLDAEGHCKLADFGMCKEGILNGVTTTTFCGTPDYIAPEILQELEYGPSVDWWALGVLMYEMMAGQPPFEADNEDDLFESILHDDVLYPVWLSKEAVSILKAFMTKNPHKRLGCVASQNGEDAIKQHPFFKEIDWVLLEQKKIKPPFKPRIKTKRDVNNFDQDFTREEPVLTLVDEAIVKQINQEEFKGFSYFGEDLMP

[14] = target: AMP-activated protein kinase, AMPK (Homo sapiens) (UniProt P54646+O43741+P54619+Q9UGJ0+Q9Y478+Q13131+Q9UGI9); test: Inhibition of AMPK at 1 uM; format: protein-complex assay; method in brief: as §3
[15] = target: Cyclin-dependent kinase 2 (Homo sapiens) (UniProt P24941); test: Inhibition of CDK2/cyclin A at 1 uM; method in brief: as §3
Homo sapiens [16] = organism: Homo sapiens; test: Inhibition of GSK3 at 1 uM; method in brief: as §3
Homo sapiens [17] = organism: Homo sapiens; test: Inhibition of PKA at 1 uM; method in brief: as §3
Homo sapiens [18] = organism: Homo sapiens; test: Inhibition of CAMK2 at 1 uM; method in brief: as §3
[19] = target: T1, Serine/threonine-protein kinase Chk1 (Homo sapiens); test: Inhibition of Chk1 at 1 uM
[20] = target: Mitogen-activated protein kinase 1 (Homo sapiens) (UniProt P28482); test: Inhibition of MAPK1 at 1 uM; method in brief: as §3
Chain of Mitogen-activated protein kinase 1 (Homo sapiens) (P28482 whole entry): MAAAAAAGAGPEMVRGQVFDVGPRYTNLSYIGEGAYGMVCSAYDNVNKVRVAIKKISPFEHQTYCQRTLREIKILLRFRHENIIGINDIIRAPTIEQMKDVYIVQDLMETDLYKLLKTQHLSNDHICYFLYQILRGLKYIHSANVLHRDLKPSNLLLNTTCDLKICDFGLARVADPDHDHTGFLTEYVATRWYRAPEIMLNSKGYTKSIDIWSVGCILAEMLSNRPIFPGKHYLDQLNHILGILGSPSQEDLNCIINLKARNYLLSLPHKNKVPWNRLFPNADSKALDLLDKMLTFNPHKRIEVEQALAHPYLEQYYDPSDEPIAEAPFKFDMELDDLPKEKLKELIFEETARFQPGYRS

[21] = target: Tyrosine-protein kinase Lck (Homo sapiens) (UniProt P06239); test: Inhibition of LCK at 1 uM; method in brief: as §3
Chain of Tyrosine-protein kinase Lck (Homo sapiens) (P06239 2-509 limits assumed): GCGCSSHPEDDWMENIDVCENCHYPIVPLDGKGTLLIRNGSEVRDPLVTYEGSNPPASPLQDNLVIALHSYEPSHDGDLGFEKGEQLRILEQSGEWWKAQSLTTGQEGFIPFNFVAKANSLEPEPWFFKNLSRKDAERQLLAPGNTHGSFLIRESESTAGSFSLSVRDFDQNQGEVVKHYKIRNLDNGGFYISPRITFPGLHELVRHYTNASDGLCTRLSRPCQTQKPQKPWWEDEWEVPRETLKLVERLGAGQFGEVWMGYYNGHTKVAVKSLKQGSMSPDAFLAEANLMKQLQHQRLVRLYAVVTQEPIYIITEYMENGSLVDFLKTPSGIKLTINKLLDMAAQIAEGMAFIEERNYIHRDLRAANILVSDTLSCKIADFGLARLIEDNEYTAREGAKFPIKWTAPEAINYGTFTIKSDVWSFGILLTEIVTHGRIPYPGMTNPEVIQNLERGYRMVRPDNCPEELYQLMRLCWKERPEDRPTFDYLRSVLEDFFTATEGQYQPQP

| Compound | inhibition [1] | IC50 (A549) | IC50 [2] | IC50 (L1210) | IC50 (HT-29) | IC50 (DU-145) | Activity [4] | Activity (Homo sapiens [5]) | Activity [6] | other results |
| --- | --- | --- | --- | --- | --- | --- | --- | --- | --- | --- |
| O=C1NC(=O)c2c1c1c3cc(OCc4ccccc4)ccc3[nH]c1c1cccn21 | 54.8% | 23.2 µM | 0.64 µM | 27 µM | 13.7 µM |  |  |  |  |  |
| O=C1NC(=O)c2c1c1[nH]cnc1c1[nH]c3ccccc3c21 [GRANULATIMIDE] | 93.9% | 11.4 µM | 0.08 µM |  |  | 2.8 µM |  |  |  |  |
| O=C1NC(=O)c2c1c1c3cc(O)ccc3[nH]c1c1cccn21 | 95.8% | 16.1 µM | 0.016 µM | 4.5 µM | 27.8 µM | 15.1 µM |  |  |  | inhibition [3]: 1.2% |
| CN1C(=O)c2c(n3ccnc3c3c2c2cccnc2n3[C@@H]2O[C@H](CO)[C@@H](O)[C@H](O)[C@H]2O)C1=O | 10.7% | 128 µM |  | > 100 µM | 53 µM | 64.8 µM | inactive | inactive | inactive |  |
| CN1C(=O)c2c(n3cccc3c3[nH]c4ccc(Br)cc4c23)C1=O | 7.1% | 67 µM |  | 48.7 µM | 88.3 µM | > 100 µM |  |  |  |  |
| O=C1NC(=O)c2c1c1c3ccccc3[nH]c1n1cncc21 [ISOGRANULATIMIDE] |  | 18.1 µM | 0.44 µM |  |  | 13.1 µM |  |  |  |  |
| CN1C(=O)c2c(c3c4ccccc4[nH]c3c3cc[nH]c23)C1=O | 43.1% | 47.1 µM |  | 4.9 µM | 5.9 µM | 1.9 µM | inactive | inactive | inactive |  |
| CN1C(=O)c2c(n3cncc3c3[nH]c4ncccc4c23)C1=O | 11.6% | 7.4 µM |  | 8.8 µM | 9.7 µM | 13.5 µM |  |  |  |  |
| CN1C(=O)c2c(n3ccnc3c3[nH]c4ncccc4c23)C1=O | 36.1% | 35.6 µM |  | 43.5 µM | 30.6 µM | 7.4 µM | inactive |  | inactive |  |
| CN1C(=O)c2c(n3cccc3c3[nH]c4ccc(Cl)cc4c23)C1=O | 55.6% | 68.3 µM |  | 41.2 µM | 63.2 µM |  | inactive | inactive | inactive |  |
| CN1C(=O)c2c(n3cccc3c3[nH]c4ccc(OCc5ccccc5)cc4c23)C1=O | 10.3% | 20 µM |  | 42.7 µM | 35.9 µM | 22.7 µM | inactive | inactive | inactive |  |
| O=C1NC(=O)c2c1c1c3cc(Cl)ccc3[nH]c1c1cccn21 | 95.4% | 28.9 µM | 0.089 µM | 14.7 µM | 30.4 µM | 27.4 µM | inactive | inactive | inactive | % activity [7]: 79%; % activity [8]: 51%; % activity (Homo sapiens [9]): 32%; % activity [10]: 75%; inhibition [3]: 22.1%; % activity (Homo sapiens [11]): 94%; % activity [12]: 75%; % activity [13]: 86%; % activity [14]: 29%; % activity [15]: 69%; % activity (Homo sapiens [16]): 39%; % activity (Homo sapiens [17]): 98%; % activity (Homo sapiens [18]): 40%; % activity [19]: 6%; % activity [20]: 98%; % activity [21]: 92% |
| CN1C(=O)c2c(n3cccc3c3[nH]c4ccccc4c23)C1=O |  | > 100 µM |  | 33 µM | > 100 µM | 1.2 µM | inactive | inactive | inactive |  |
| O=C1NC(=O)c2c1c1c3ccccc3[nH]c1c1cccn21 | 85% | 2 µM | 0.024 µM | 3.1 µM | 3.3 µM | 1.4 µM | inactive | inactive | inactive | inhibition [3]: 32.5% |
| CN1C(=O)c2c(n3cncc3c3c2c2cccnc2n3[C@@H]2O[C@H](CO)[C@@H](O)[C@H](O)[C@H]2O)C1=O | 15.1% | 78.5 µM |  | > 100 µM | 52.5 µM | 56.1 µM |  |  |  |  |
| CN1C(=O)c2c(n3cccc3c3[nH]c4ccc(O)cc4c23)C1=O | 54.1% | 8.8 µM |  | 5.4 µM | 26.5 µM |  |  |  |  |  |
| O=C1NC(=O)c2c1c1c3cc(Br)ccc3[nH]c1c1cccn21 | 87.9% | 20.9 µM | 0.066 µM | 12.5 µM | 29 µM | 21.7 µM |  |  |  | % activity [7]: 98%; % activity [8]: 26%; % activity (Homo sapiens [9]): 50%; % activity [10]: 85%; inhibition [3]: 22.3%; % activity (Homo sapiens [11]): 104%; % activity [12]: 99%; % activity [13]: 90%; % activity [14]: 46%; % activity [15]: 88%; % activity (Homo sapiens [16]): 44%; % activity (Homo sapiens [17]): 103%; % activity (Homo sapiens [18]): 55%; % activity [19]: 14%; % activity [20]: 88%; % activity [21]: 91% |
| O=C1NC(=O)c2c1c1c3cccnc3[nH]c1c1cccn21 | 76.6% | 19.7 µM | 3.6 µM | 29.2 µM | 17.1 µM | 4.6 µM |  |  |  |  |
